Activity and EC50 data for 14 compounds are collected here from ChEMBL document CHEMBL5329149, “Identification of macrocyclic peptides which activate bacterial cylindrical proteases” (RSC Med Chem, 2023).

The target of test [1] is T1, ATP-dependent Clp protease proteolytic subunit (Staphylococcus aureus (strain NCTC 8325)) (UniProt Q2G036).
T1 sequence (whole entry): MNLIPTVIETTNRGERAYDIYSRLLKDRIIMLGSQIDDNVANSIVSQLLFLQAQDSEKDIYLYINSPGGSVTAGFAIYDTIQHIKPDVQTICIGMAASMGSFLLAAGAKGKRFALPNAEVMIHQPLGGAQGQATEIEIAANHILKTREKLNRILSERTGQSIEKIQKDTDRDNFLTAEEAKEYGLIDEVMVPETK
The test is described as follows: Activation of Staphylococcus aureus ClpP assessed as beta-casein digestion using beta-casein/FITC casein as substrate at 200 uM incubated for 24 hrs. Particulars: filed as activator. The essentials:
(§1)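 Purified ClpP (1.0 µM, final) was incubated with bovine beta-casein (5.0 µM or 3 µM) and ligand at 37 °C, in 100 mM Tris-HCl pH 7.6 with 100 mM KCl or 100 mM HEPES pH 7 with 150 mM NaCl. Timed aliquots were quenched in SDS loading buffer at 90 °C for 5 min, run on SDS-PAGE, stained with Coomassie and quantified by densitometry. ≥3 independent experiments.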

Test [2] concerns the target T1, ATP-dependent Clp protease proteolytic subunit (Staphylococcus aureus (strain NCTC 8325)). The test is described as follows: Activation of Staphylococcus aureus ClpP assessed as FtsZ digestion at 200 uM incubated for 24 hrs by densitometric analysis. Particulars: filed as activator. The essentials: (§2)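 Strep-tagged S. aureus ClpP (1.0 µM, expressed in ClpP-deficient E. coli SG1146a) digesting S. aureus FtsZ (4.0 µM, final) with ligand at 37 °C, under the same conditions as the beta-casein assay. Timed aliquots were quenched with SDS loading buffer and heated, then resolved by SDS-PAGE, Coomassie-stained and quantified by densitometry. ≥3 independent experiments.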

For test [3] the target is unchanged. The test is described as follows: Induction of tetra-decameric form of Staphylococcus aureus ClpP stabilization in Tris-HCl. The essentials: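 S. aureus ClpP (1 mg/mL) incubated overnight at 32 °C with or without ligands (200 µM, DMSO as blank) in destabilizing buffer (100 mM Tris-HCl pH 7.6, 100 mM KCl). Oligomeric state then analysed by gel filtration on a pre-equilibrated Superdex 200 Increase 10/300 column, tetradecamer versus heptamer.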

In test [4] the target is ATP-dependent Clp protease proteolytic subunit (Escherichia coli (strain K12)) (UniProt P0A6G7). Kind of test: Activation of Escherichia coli ClpP assessed as increase in fluorescence intensity using beta-casein/FITC casein as substrate at 200 uM incubated for 24 hrs. Put shortly:
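E. coli ClpP (0.5 µM, His-tagged, expressed in E. coli C41(DE3)) with FITC-casein (1.8 µM) plus bovine beta-casein (4.8 µM), final concentrations. Ligands at 200 µM in 100 mM Tris-HCl pH 7.6, 100 mM KCl, 24 h at 37 °C. Fluorescence read at ex 483/em 530 nm, mean of DMSO wells subtracted. Run in parallel without ClpP to exclude false positives. Duplicates, ≥2 independent experiments, mean ± SD.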

The target is the same in test [5]. Kind of test: Activation of Escherichia coli ClpP assessed as beta-casein digestion using beta-casein/FITC casein as substrate at 200 uM incubated for 24 hrs by SDS-PAGE analysis. Particulars: filed as activator. The essentials:
as §1

Test [6] deals with T1, ATP-dependent Clp protease proteolytic subunit (Staphylococcus aureus (strain NCTC 8325)). Kind of test: Activation of Staphylococcus aureus ClpP assessed as FtsZ digestion at 10 uM incubated for 24 hrs by densitometric analysis. Particulars: filed as activator. The essentials: as §2
Test [7] has the same target. Kind of test: Activation of Staphylococcus aureus ClpP assessed as beta-casein digestion using beta-casein/FITC casein as substrate at 10 uM incubated for 24 hrs. The conditions noted are these: filed as activator. The essentials:
as §1

For test [8], the target named is T2, ATP-dependent Clp protease proteolytic subunit (Staphylococcus aureus (strain NCTC 8325), UniProt Q2G036).
T2 sequence (Q2G036 whole entry): T1 sequence (whole entry)
The test is described as follows: Activation of Staphylococcus aureus ClpP assessed as beta-casein digestion using beta-casein/FITC casein as substrate incubated for 24 hrs.

Molecules are shown by their SMILES. Calls of active or inactive are those of the source. No cut-off for these calls is given here. Starred links: 1 amine or outer side, 2 acyl side, 3 side chain; linkers in the order of their positions; H or OH if unused. Positions of bridges follow the written chain, without caps; N, C: chain ends. Non-standard residues stand in square brackets, D forms with d. Residues, ends and D or L forms follow the SMILES beside them. *: point of attachment. Phe(3,5-F2) = N[C@@H](Cc1cc(F)cc(F)c1)C(=O)O; X1 = CN(CC(=O)O)c1nc(CC[*:1])cc(CC[*:2])n1; CH2COCH2 = O=C(C[*:1])C[*:2]; Cam = NC(=O)C*

ATP-dependent Clp protease proteolytic subunit (Escherichia coli (strain K12)), sequence (P0A6G7 whole entry): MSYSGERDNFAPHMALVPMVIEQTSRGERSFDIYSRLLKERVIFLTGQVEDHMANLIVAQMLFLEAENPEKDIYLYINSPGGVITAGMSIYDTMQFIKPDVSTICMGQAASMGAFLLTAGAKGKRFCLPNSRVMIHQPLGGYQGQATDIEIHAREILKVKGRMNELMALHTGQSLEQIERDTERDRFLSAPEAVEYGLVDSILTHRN

For `CCCC/C=C/C(=O)N[C@@H](Cc1cc(F)cc(F)c1)C(=O)OC`, the result in test [1], in test [2] and in test [3] was Active.

For the compound `CC[C@H](C)[C@@H]1NC(=O)CNC(=O)[C@@H](NC(C)=O)CSCC(=O)CSC[C@@H](C(N)=O)NC(=O)CNC(=O)[C@@H](Cc2ccccc2)NC(=O)CNC1=O`, in test [4], the result was inactive.

Regarding `CC[C@H](C)[C@@H]1NC(=O)CNC(=O)[C@@H](NC(C)=O)CSCC(=O)CSC[C@@H](C(N)=O)NC(=O)CNC(=O)[C@H](Cc2ccccc2)NC(=O)CNC1=O`, the outcome in test [1], in test [2] and in test [5] was Active.

Take `CC[C@H](C)[C@@H]1NC(=O)CNC(=O)[C@H](NC(C)=O)CSCC(=O)CSC[C@@H](C(N)=O)NC(=O)CNC(=O)[C@H](C)NC(=O)CNC1=O`: the outcome in test [4] was inactive.

`C[C@@H]1C[C@H]2C(=O)OC[C@H](NC(=O)[C@H](Cc3cc(F)cc(F)c3)NC(=O)CCC3CCCCC3)C(=O)N3CCC[C@H]3C(=O)N3CCCC[C@H]3C(=O)N[C@@H](C)C(=O)N2C1`: the outcome in test [6], in test [7] and in test [3] was Active.

For the compound `CC[C@H](C)[C@H](NC(=O)CNC(=O)[C@H](CSCC(N)=O)NC(C)=O)C(=O)NCC(=O)N[C@@H](Cc1ccccc1)C(=O)NCC(=O)N[C@@H](C)C(=O)N[C@@H](CSCC(N)=O)C(N)=O` (Ac-C(Cam)GIGFGAC(Cam)-NH2), the result in test [4] was inactive.

As for `CC[C@H](C)[C@H](NC(=O)CNC(=O)[C@H](CSCC(N)=O)NC(C)=O)C(=O)NCC(=O)N[C@@H](Cc1ccccc1)C(=O)NCC(=O)N[C@@H](C)C(=O)N[C@H](C(=O)N[C@@H](CSCC(N)=O)C(N)=O)[C@@H](C)O` (Ac-C(Cam)GIGFGATC(Cam)-NH2), the result in test [4] was inactive.

`CC[C@H](C)[C@H](NC(=O)CNC(=O)[C@H](CSCC(N)=O)NC(C)=O)C(=O)NCC(=O)N[C@@H](Cc1ccccc1)C(=O)NCC(=O)N[C@@H](CSCC(N)=O)C(N)=O` (Ac-C(Cam)GIGFGC(Cam)-NH2): the outcome in test [4] was inactive.

Consider `CC[C@H](C)[C@H](NC(=O)CNC(=O)[C@H](CSCC(N)=O)NC(C)=O)C(=O)NCC(=O)N[C@@H](Cc1cc(F)cc(F)c1)C(=O)NCC(=O)N[C@@H](CSCC(N)=O)C(N)=O` (Ac-C(Cam)GIG[Phe(3,5-F2)]GC(Cam)-NH2), for which the outcome in test [4] was inactive.

Turning to `CC[C@H](C)[C@H](NC(=O)[C@H](CSCC(N)=O)NC(C)=O)C(=O)NCC(=O)N[C@@H](Cc1ccccc1)C(=O)NCC(=O)N[C@@H](C)C(=O)N[C@@H](CSCC(N)=O)C(N)=O` (Ac-C(Cam)IGFGAC(Cam)-NH2), the outcome in test [4] was inactive.

In the case of `CC[C@H](C)[C@H](NC(=O)[C@H](CSCC(N)=O)NC(C)=O)C(=O)NCC(=O)N[C@@H](Cc1ccccc1)C(=O)NCC(=O)N[C@@H](C)C(=O)N[C@H](C(=O)N[C@@H](CSCC(N)=O)C(N)=O)[C@@H](C)O` (Ac-C(Cam)IGFGATC(Cam)-NH2), in test [4], the result was inactive.

Consider `CC[C@H](C)[C@H](NC(=O)[C@H](CSCC(N)=O)NC(C)=O)C(=O)NCC(=O)N[C@@H](Cc1ccccc1)C(=O)NCC(=O)N[C@@H](CSCC(N)=O)C(N)=O` (Ac-C(Cam)IGFGC(Cam)-NH2), for which the outcome in test [4] was inactive.

`CC[C@H](C)[C@@H]1NC(=O)CNC(=O)[C@@H](NC(C)=O)CSCC(=O)CSC[C@@H](C(N)=O)NC(=O)CNC(=O)[C@H](Cc2cc(F)cc(F)c2)NC(=O)CNC1=O` (Ac-CGIG[Phe(3,5-F2)]GC-NH2; linker 1-7 via CH2COCH2): the EC50 in test [8] worked out at 41 µM. Besides, the result in test [1], in test [2], in test [5] and in test [4] (filed as activator) was Active.

Turning to `CC[C@H](C)[C@@H]1NC(=O)CNC(=O)[C@@H](NC(C)=O)CSCCc2cc(nc(N(C)CC(=O)O)n2)CCSC[C@@H](C(N)=O)NC(=O)CNC(=O)[C@H](Cc2cc(F)cc(F)c2)NC(=O)CNC1=O` (Ac-CGIG[Phe(3,5-F2)]GC-NH2; linker 1-7 via X1), the outcome in test [4] was inactive.
